Data: the EternaBench riboswitch data

Test system: MS2 coat protein
Assay: apparent Kd, MS2 coat protein; higher = weaker binding; RNA-MaP array; FMN 200 µM where present
Outline: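 Binding was read on Illumina sequencing-chip clusters where stalled E. coli RNA polymerase had transcribed each design. A titration of SNAP-549-labelled MS2 coat protein began at 0.7 or 1.5 nM and doubled to 3 µM, once without ligand and once with constant ligand, in 100 mM Tris-HCl pH 7.5, 80 mM KCl, 4 mM MgCl2, BSA, DTT, yeast tRNA and Tween-20. The apparent Kd is the median of filtered per-cluster binding-curve fits, based on green signal normalised to red-channel RNA signal and control-cluster median Fmax.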

[1] = designed as: OFF switch for flavin mononucleotide, no ligand
[2] = ligand present: flavin mononucleotide, designed as: OFF switch for flavin mononucleotide
[3] = designed as: ON switch for flavin mononucleotide, no ligand
[4] = ligand present: flavin mononucleotide, designed as: ON switch for flavin mononucleotide

## AUGCCUUAUGUAGGAUAUGCAUAGCGUUGCUAUGCAGAAGGACAUGAGGAUCACCCAUGUAUGUAUUCCAUACAUAUCUGGCAU
[1]
  apparent Kd: 26.8 nM
[2]
  apparent Kd: 343 nM

## GGAUGGGACAGAGGAUAUACGUGCUAGAGAUACUAGCAAAAUUUCCUCACAUGAGGAUCACCCAUGUAGAAGGCUGUCCUAUCG
[1]
  apparent Kd: 15.2 nM
[2]
  apparent Kd: 513 nM

## UAUUUACAUGAGGAUCACCCAUGUCAGGAUAUGUUUCUAUCGUCGAAAGAUGAUAUUUGCAGAAGGGACAAUAU
[1]
  apparent Kd: 36.1 nM
[2]
  apparent Kd: 72.5 nM

## GCAGCAAUCUAAAACAUGAGGAUCACCCAUGUCGAGAGAUAUGAGGAUAUGCAUCUGAAGAAGAUGCAGAAGGCAUUGUGCUGC
[3]
  apparent Kd: 8.1 nM
[4]
  apparent Kd: 6.15 nM

## CAGGUAGACUGAGGAUAUACAUUAAACAGCUAGUCUAUCUAGCUGCUCACAUGAGGAUCACCCAUGUAGAAGGCAGUCUGCCUG
[1]
  apparent Kd: 26.1 nM
[2]
  apparent Kd: 75 nM

## GUGCGUGGCUAGGAUAUUGUGGAGUUUAGUCAGCGAGAAGGGACUACAUGAGGAUCACCCAUGUGUAGUUGCUC
[1]
  apparent Kd: 212 nM
[2]
  apparent Kd: 198 nM

## GUAGAACAUGAGGAUCACCCAUGUGAGGGCGCAUGAGGAUAUGUCCGUACCUAGCAUACGAUAGAAGGCAUGGUGC
[3]
  apparent Kd: 38.7 nM
[4]
  apparent Kd: 27.4 nM

## CGCUCACAUGAGGAUCACCCAUGUCCUAGGAGGUCAGGAUAUAGCUCGGAUGCGUUGAGGCUAGAAGGGACAGCUG
[3]
  apparent Kd: 259 nM
[4]
  apparent Kd: 84.7 nM

## GCAGACGUAGUGAGGAUAUGCUCUACCUCGGUAGAGCAGAAGGCACAUGAGGAUCACCCAUGUGGCUCCUCUGC
[1]
  apparent Kd: 16.2 nM
[2]
  apparent Kd: 25.1 nM

## CUUUUUUUUGUGAGGAUAUACUGUUAUUAAAGUUAGUAGAAGGUACAUGAGGAUCACCCAUGUUAAUUACUUUA
[1]
  apparent Kd: 14.2 nM
[2]
  apparent Kd: 13.8 nM

## GCGUUCUUGUAGAAGGUACCUUCAACAUAUUAUAAACGCUAGACACAUGAGGAUCACCCAUGUUGUAAGGAUAUACAUGAACGC
[3]
  apparent Kd: 16.7 nM
[4]
  apparent Kd: 13.5 nM

## AAAAACCGAGGAUAUACAUGAGGAUCACCCAUGUCAAAAAAAAAAAAAAAAAAAAAAGGUAGAAGGCGGAAAAA
[1]
  apparent Kd: 64.3 nM
[2]
  apparent Kd: 57.9 nM

## UAUUUACAUGAGGAUCACCCAUGUUAGGAUAUGUUUCUAUCGUCGAAAGAUGAUAUUUGCAGAAGGGACAUUAU
[1]
  apparent Kd: 20.5 nM
[2]
  apparent Kd: 23.3 nM

## AGUCGGAGCAGAGGAUAUAUACAUGAGGAUCACCCAUGUAAAUGAAUGAGCUGGAAACAGCAUGUAUAGAAGGCUGCUCCGACA
[1]
  apparent Kd: 113 nM
[2]
  apparent Kd: 303 nM

## GGACGUAAAGAGAAGGGCUACUGGUUGAAACCUGCGGCCUCUGGAACAUGAGGAUCACCCAUGUAGCAGGAUAUCUUUGCAUCA
[1]
  apparent Kd: 180 nM
[2]
  apparent Kd: 14.7 nM

## UCAAAGCUAGGAUAUACAUGAGGAUCACCCAUGUUAUCACCCAUCGGGUCUUGCUUUUGUAGAAGGAGCAAUAA
[1]
  apparent Kd: 28.2 nM
[2]
  apparent Kd: 59.8 nM

## CCCGUGUUAGGAUAUACGGCACACCCACAAACGGGUAUAUAGUAGAAGGAACAUGAGGAUCACCCAUGUAAAAC
[1]
  apparent Kd: 20.2 nM
[2]
  apparent Kd: 46.5 nM

## GCCAUCGCAUGAGGAUAUGCUCGGGUUUCCCGAGCAGAAGGCAUGUAAUAAAACAUGAGGAUCACCCAUGUAGUUAAGAUGGCA
[3]
  apparent Kd: 8.29 nM
[4]
  apparent Kd: 5.36 nM

## AGAGACUUGGGAGGAUAUGCCUGAUGGACACGGGCAGAAGGCCCAAACAUGAGGAUCACCCAUGUAUCUACGCCUUGAACGGGC
[3]
  apparent Kd: 236 nM
[4]
  apparent Kd: 17.7 nM

## AAAUAGAAUGAGGAUAUCGUAUUAUAUUUAGUACGAGAAGGCAUUACAUGAGGAUCACCCAUGUUUUGUUGGGA
[1]
  apparent Kd: 21.8 nM
[2]
  apparent Kd: 57.9 nM

## UGUCGGAGCAGAGGAUAUUACAUGAGGAUCACCCAUGUAUGAACCAAUAGCUGGAAACAGCAAUGUAAGAAGGCUGCUGCGACA
[1]
  apparent Kd: 12.8 nM
[2]
  apparent Kd: 182 nM

## CGUAUAUGGGAGAAGGCAUGUCCCAAAGGGCUAUGAGGAUAUCCUAAGUGUACGCUUUGCGACAUGAGGAUCACCCAUGUAGCA
[3]
  apparent Kd: 10.5 nM
[4]
  apparent Kd: 6.36 nM

## GUAUAUAUGUGGUACAUGAGGAUCACCCAUGUGUCUUUACAUGAGGAUAUGGAUUCUAAUUGGAUCCAGAAGGCAUGUAUAUAC
[3]
  apparent Kd: 33 nM
[4]
  apparent Kd: 23.7 nM

## AACAGCUCGUCAGGAUAUAUUAUAUUUAUAUGGAUUAAUGUACAUGAGGAUCACCCAUGUAGUUAGUAGAAGGGACGAGCUGAA
[1]
  apparent Kd: 8.4 nM
[2]
  apparent Kd: 10.8 nM

## CAGUCUACAGGAUAUACAUGAGGAUCACCCAUGUGUAUCAACCUUCUGUAAUCCUCAUGUAGAAGGGUAGACUG
[1]
  apparent Kd: 16.3 nM
[2]
  apparent Kd: 13.7 nM

## AGAAACAGAGGAUAUCGCGGACAGCACAUGAGGAUCACCCAUGUGAUGCUCCGCGGGCCGCGAGAAGGCUGAAAUG
[1]
  apparent Kd: 15.1 nM
[2]
  apparent Kd: 36.8 nM

## AAAGCAACAUGAGGAUCACCCAUGUAGGAUAUCGCUAUUGUAAUCAUGAAACAUGAUUACAAUAGCGAGAAGGACAUAUGCGGG
[1]
  apparent Kd: 42.5 nM
[2]
  apparent Kd: 45.2 nM

## UAGAAGUCAGGAUAUGCUGCUCGUCACUUGCGUGAUGAGUAGCAGAAGGGACAUGAGGAUCACCCAUGUAAAGU
[1]
  apparent Kd: 52.5 nM
[2]
  apparent Kd: 91 nM

## CUUUUGUGAGGAUAUUGGUAGUAAAUAAAUAAAAUUACUACUGAGAAGGCACAUGAGGAUCACCCAUGUUCCUC
[1]
  apparent Kd: 31.2 nM
[2]
  apparent Kd: 221 nM

## AGCUACGUUUCGUAGCAGUGUCAUCGAGAAGGCUCAAAUACAUGAGGAUCACCCAUGUUAACAUGGGAGGAUAUCGAUGAUACA
[3]
  apparent Kd: 63.6 nM
[4]
  apparent Kd: 7.86 nM

## AAGAGUGCAGGAUAUACUUGGUAGGGCGGGUGGAUGGUUUGACAUGAGGAUCACCCAUGUAGAAGGGCAGAGAG
[1]
  apparent Kd: 38.7 nM
[2]
  apparent Kd: 27.6 nM

## AAAACGUGAGGAUAUGCACCCACCAAGGUUUUUCGGGUACGACAUGAGGAUCACCCAUGUAGAAGGCACGCAAA
[1]
  apparent Kd: 27.6 nM
[2]
  apparent Kd: 21.2 nM

## GUAGCAUACCGAGGAUAUUCAUACAGGAAACAGACAUGAGGAUCACCCAUGUGGCGAAAGCCUUGGGAGAAGGCGGAAUGCUAC
[3]
  apparent Kd: 146 nM
[4]
  apparent Kd: 22.7 nM

## UUAAAUCAUGUAGGAUAUGCAUGGCGAAGCUACGCAGAAGGACAUGAGGAUCACCCAUGUUAUAGCUACCGAAUAAGGUGGCAA
[2]
  apparent Kd: 224 nM

## UACAUGGAACAGAAGGGCAAUUUAUUUAAUUAUUAUUUAGAACAGCUUUGCAGGAUAUGUUUAACAUGAGGAUCACCCAUGUAC
[3]
  apparent Kd: 57.6 nM
[4]
  apparent Kd: 17.4 nM

## AAAAAACAUGAGGAUCACCCAUGUGAGGAUAUAGGAAAAAAAAAAAAAAAAAAAAAAACUAGAAGGCACAAAAA
[1]
  apparent Kd: 55.4 nM
[2]
  apparent Kd: 74.6 nM

## GUCGUGUGAGGAUAUGGUUCGUCGCAGUGGCGGUCGGCGACCUAGAAGGCACAUGAGGAUCACCCAUGUAUGUG
[1]
  apparent Kd: 122 nM
[2]
  apparent Kd: 84 nM

## ACAUUGCGAGGAUAUACAUGAGGAUCACCCAUGUGGUGGCAGAUACGGUAGGGCUAGUGUAGAAGGUGUCAUGG
[1]
  apparent Kd: 528 nM
[2]
  apparent Kd: 435 nM

## GGAGAGUUCACAGGAUAUCAUGGGUAGUUAUUUUGAGAAGGGUGAACAAGGAACAUGAGGAUCACCCAUGUAUCCUGGAAGGGC
[3]
  apparent Kd: 39.9 nM
[4]
  apparent Kd: 60.5 nM

## AAUCCACAUGAGGAUCACCCAUGUGAGGAUAUCGUGCAGAAAAAAAAAAAAAACUGCACGAGAAGGCACAUGGA
[1]
  apparent Kd: 160 nM
[2]
  apparent Kd: 69.1 nM

## AUGGAUAUCACAGGAUAUGCUAAGGAUACCUUAGCAGAAGGGUGAUCCAUCCUAUGGCUGCACAUGAGGAUCACCCAUGUGUCC
[3]
  apparent Kd: 124 nM
[4]
  apparent Kd: 11.8 nM

## CGUUUAUAUCGAGGAUAUAAGUCUAGGACAUGAGGAUCACCCAUGUAUGUCUUAGAAGGCGAUAUAAACAGCCUGUUACAGGCA
[3]
  apparent Kd: 35.3 nM
[4]
  apparent Kd: 6.96 nM

## AAGUCGAGUAAUAAAUAAGAUCUACAUGAGGAUCACCCAUGUAAGGAUAUGCAGUGGAAUACACUGCAGAAGGUACAUCUCGAC
[1]
  apparent Kd: 14 nM
[2]
  apparent Kd: 35 nM

## CAGAGGAUGUAAGGAUAUCGUCAGGAUAACUGACGAGAAGGUACAUGAGGAUCACCCAUGUAACUCUAAUAAUAAUAACCUCUG
[1]
  apparent Kd: 11.7 nM
[2]
  apparent Kd: 17.3 nM

## GGCUGCGUUGUGAAGGAUAUCCGCGUCUGGACAUGAGGAUCACCCAUGUAUGCUUGGAUCGUGCCGGAGAAGGUCACGGGUGAUU
[3]
  apparent Kd: 124 nM
[4]
  apparent Kd: 46 nM

## GGAUUGAAUGAGGAUAUCGUAUUAGGUGUAAUGCGAGAAGGCAUGACAUGAGGAUCACCCAUGUAGUGUGGGUU
[1]
  apparent Kd: 509 nM
[2]
  apparent Kd: 772 nM

## GUGCUUGUCGAAGGAUAUGGUUACAUGAGGAUCACCCAUGUUAUGCUUGGAAAAUUGUUUAGUUUCCAGAAGGUCGAUUAGUUG
[1]
  apparent Kd: 19.7 nM
[2]
  apparent Kd: 17.7 nM

## ACAUGAGGAUGAGGAUAUUCAUACAUGAGGAUAGAAGAAGGCAUACAUGAGGAUCACCCAUGUAUACACAUGAGGAUCACCCAU
[1]
  apparent Kd: 82.5 nM
[2]
  apparent Kd: 85.3 nM
